697 NFkB inh: inhibitors of PMA/ionomycin-induced NF-kB reporter, 697 cells, primary screen, B-cell NF-kB inhibitor project, cell-based, luminescence, uHTS | 697 B-cell NF-kB luciferase reporter, 16 h | inhibition, % at 4 µM | 330,000 tested, 0.33% active | AID 435022, 2010; in the data active = inhibition above about 35%
CHOP inhibitor: inhibitors of CHOP promoter induction, primary screen, cell-based, unfolded protein response, luciferase reporter; inhibition, % at 10 µM; CHO-K1 CHOP-promoter luciferase, tunicamycin-induced, 15-18 h; 220,000 tested, 3.8% active;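 active = compounds that reduced the stress-induced luciferase reporter signal by more than about 70% of percent inhibition, limit read from the data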;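 note: 0% = tunicamycin plus vehicle and 100% = wells without tunicamycin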
UPR XBP1 act: activators of adaptive XBP1 UPR arm, primary screen, cell-based, CHO-XBP1 luciferase reporter, luminescence, uHTS; IRE1-XBP1 UPR activation; percent of tunicamycin response, DMSO as zero; activation, % at 20 µM; 330,000 tested, 0.33% active;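 active = versus positive control, 20 µM dose yields 30% or more activation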;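 note: 100% = tunicamycin at 10 µg/mL and 0% = DMSO only wells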
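Signal: luciferase luminescence; Assay system: CHO-XBP1 luciferase reporter cells; Amount: one thousand reporter cells per well; Dosing: 20 µM single concentration, DMSO 1%; Benchmarks: high control tunicamycin 10 µg/mL final, low control DMSO vehicle only; Schedule: 6 h compound exposure at 37 °C, 5% CO2; Evaluation: percent activation relative to tunicamycin reference.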
CHOP UPR activ: activators of apoptotic CHOP UPR arm, primary screen, cell-based, CHO-CHOP luciferase reporter, luminescence, uHTS | UPR activation; percent of tunicamycin response over DMSO baseline | activation, % at 10 µM | 330,000 tested, 0.34% active | AID 449763, 2010;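 active = at 10 µM dose, activation of 40% or more, normalized to positive control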;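 note: 100% = tunicamycin at 10 µg/mL and 0% = DMSO alone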
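Dosing – one dose, 10 µM in 0.5% DMSO · System – CHO-CHOP cells, stable luciferase reporter of PERK-eIF2a-CHOP signalling · Input – 500 cells/well · Control set – tunicamycin 10 µg/mL final as positive, DMSO-only wells as negative · Timing – 6 h compound treatment, 37 °C · Measure – % activation vs tunicamycin · Technique – luminescence read with Steady-Glo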
Jurkat NFkB inh: inhibitors of induced NF-kB luciferase reporter, primary screen, TCR NF-kB activation inhibitor project, cell-based, luminescence, uHTS. Jurkat, PMA/ionomycin-induced NF-kB luciferase reporter. inhibition, % at 4 µM. 330,000 tested, 0.53% active. AID 435003, 2010; in the data active = inhibition above about 50%
XBP1 UPR conf: IRE1-XBP1 UPR arm activators, confirmation, cell-based, CHO-XBP1 luciferase reporter, luminescence, single concentration; 1,000 tested, 63% active; shares compounds with UPR XBP1 act; activation, % at 20 µM; AID 485299, 2010;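 active = reporter signal at least 30% of the positive control's activation in two or more of four replicate wells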;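 note: plate controls were DMSO negative control for no effect and tunicamycin 10 µg/mL positive control for full effect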
* marks the source's active call; other numbers are inactive results; x = no result given. The full list was thinned out, with hits kept by preference.

SMILES | 697 NFkB inh | CHOP inhibitor | UPR XBP1 act | CHOP UPR activ | Jurkat NFkB inh | XBP1 UPR conf
CC1(C)CC(=O)C(C=Nc2ccc(C(=O)c3ccccc3)cc2N=CC2=C(O)CC(C)(C)CC2=O)=C(O)C1 | 18.8 | 52.8 | 179.9* | 19.8 | 5.5 | 267.9*
COc1cc2sc(NC(=O)c3ccco3)nc2cc1Cl | -115.5 | x | 3.6 | -0.8 | -64.9 | x
O=C(NCC1CCCO1)c1ccc([N+](=O)[O-])s1 (centres undefined) | 10.6 | x | -2.6 | -0.1 | 17.2 | x
CC(NCC(O)COCCC12CC3CC(CC(C3)C1)C2)c1ccccc1 (centres undefined) | 7.1 | 58.2 | 50.5* | 0.5 | 12.7 | 50.6*
COc1cc(/C=N/Nc2nc(Nc3ccccc3)nc(-n3nc(C)cc3C)n2)cc(OC)c1OC | 20.9 | -26.9 | 71.7* | 19.0 | 39.1 | 89.9*
COC(c1ccccc1)(c1ccccc1)C(Oc1nccc(C)n1)C(=O)O (centres undefined) | -1.5 | x | 136.5* | -0.9 | -5.0 | 1.3
CCOC(=O)c1c(NC(=O)/C=C/C(=O)O)sc(C)c1-c1ccc(C(C)(C)C)cc1 | 32.4 | 38.6 | 47.1* | 18.9 | -2.0 | 46.9*
Cc1c(CCOC(=O)CC23CC4CC(CC(C4)C2)C3)sc[n+]1CC(=O)c1ccc(Br)cc1 | -4.4 | -24.9 | 34.4* | 3.3 | -4.3 | 0.6
Cc1ccc(S(=O)(=O)Nc2cccc3c2O[C@H](CN(C)C(=O)Nc2cccc4ccccc24)[C@H](C)CN([C@H](C)CO)C3=O)cc1 | -14.6 | x | 0.9 | 2.9 | -8.0 | x
Oc1cc(-c2ccc(N3CCCCC3)nc2)cc2cccnc12 | -74.6 | x | 55.9* | 7.3 | -82.8 | 52.4*
Nc1nonc1C(=O)NCCN=Cc1ccccc1O | 5.1 | 28.0 | -2.6 | 1.5 | -8.9 | x
Cc1ccc2[nH]c(=O)c(CN(Cc3nnnn3C3CCCC3)C3CCCCC3)cc2c1 | 6.7 | 63.2 | -2.1 | -1.5 | -1.2 | x
Cc1ccc(NC(=O)CCSc2nnc(-c3ccco3)o2)cc1 | -13.6 | 32.0 | 0.1 | 1.5 | -7.6 | x
C=CCOc1ccc(/C=N/N2C(=O)C(CC(=O)Nc3ccc(F)cc3F)SC2=NC)cc1 (centres undefined) | -17.5 | 70.2* | 51.4* | 2.0 | -20.8 | 80.8*
CCc1sc2nc(SCC(=O)Nc3cc(C)on3)n(-c3cccc(OC)c3)c(=O)c2c1C | 1.4 | 88.7* | 40.1* | 19.3 | 3.8 | 80.8*
Cc1c(-c2ccc(/C=N/NC(=O)C(=O)Nc3ccccc3F)o2)cccc1[N+](=O)[O-] | -1.3 | -9.2 | 73.0* | 18.0 | -8.4 | 7.3
Cc1ccc(C(=O)Nc2ccc(N3CCCC3)cc2)cc1 | -75.2 | 27.8 | -2.0 | 4.6 | -84.2 | x
Nc1nc(Nc2cccc(F)c2)nc2ccccc12 | -132.8 | 20.7 | 40.1* | 18.6 | -109.0 | 41.8*
c1ccc(-c2ccc(C3=Nn4c(nnc4-c4cc(-c5ccccc5)n[nH]4)SC3)cc2)cc1 | -10.9 | -31.7 | 64.1* | 5.0 | -4.0 | 22.6
N/C(=N\N=C\c1ccc2c(c1)OCO2)SC1CC(=O)N(c2ccc(C(=O)O)cc2)C1=O (centres undefined) | -12.2 | 23.2 | -1.1 | -1.5 | -25.4 | x
COc1cccc(OCC(=O)Nc2cc(Cl)ccc2Oc2ccccc2)c1 | -12.5 | 33.5 | -2.2 | -1.2 | -2.9 | x
Cc1cc(Br)ccc1NC(=O)CNC(=O)c1cnn(C)c1 | 16.6 | x | -0.4 | 0.4 | -11.6 | x
CCOc1cc2[nH]c(=S)n(C3CC3)c(=O)c2cc1OCC | -4.9 | -17.9 | -2.2 | 1.6 | 6.9 | x
O=c1[nH]c(N/N=C/c2ccccc2Br)nnc1-c1ccccc1 | 11.8 | 19.8 | 14.4 | 1.4 | 6.5 | x
O=C(O)CCC(=O)N1N=C(c2c(-c3ccccc3)c3cc(Cl)ccc3[nH]c2=O)CC1c1ccco1 (centres undefined) | 4.7 | -1.7 | -2.5 | -2.0 | -1.4 | x
O=C(NCCc1ccccc1)c1ccc(S(=O)(=O)N2CCCC2)cc1 | -16.2 | x | 4.8 | 0.8 | -23.7 | x
